Laboratory results reported in ChEMBL document CHEMBL3526048, “In vitro metabolism of rivoglitazone, a novel peroxisome proliferator-activated receptor γ agonist, in rat, monkey, and human liver microsomes and freshly isolated hepatocytes” (Drug Metab Dispos, 2011).

How the values were obtained:
Cytochrome P450 3A5 = Cytochrome P450 3A5 (Homo sapiens, UniProt P20815); assay: Activity of human CYP3A5 expressed in microsomes isolated from baculovirus infected insect cell assessed as enzyme-mediated compound formation treated with [14C]-rivoglitazone at 20 uM after 2 hrs by radio-HPLC/LC-MS/MS analysis in presence of NADPH-generating system; assay type: ADME
Procedure, shortened: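 cDNA-expressed human CYP3A5 in baculovirus-insect-cell microsomes (1 mg/ml protein) was incubated with [¹⁴C]rivoglitazone (20 μM) in 50 mM potassium phosphate (pH 7.4) or 100 mM Tris-HCl (pH 7.5). NADPH-generating system: 2 mM NADP⁺, 20 mM glucose 6-phosphate, 2 units/ml G6PDH, 10 mM MgCl₂. Incubation ran 2 h at 37°C with shaking; insect-cell control supersomes served as control. Acetonitrile stop, supernatant concentrated, then radio-HPLC, LC-MS and LC-MS/MS.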

Cytochrome P450 3A4 = Cytochrome P450 3A4 (Homo sapiens, UniProt P08684); assay: Activity of human CYP3A4 expressed in microsomes isolated from baculovirus infected insect cell assessed as enzyme-mediated (2S,3S,4S,5R,6R)-3,4,5-trihydroxy-6-(5-(4-((6-methoxy-1-methyl-1H-benzo[d]imidazol-2-yl)methoxy)benzyl)-2,4-dioxothiazolidin-3-yl)tetrahydro-2H-pyran-2-carboxylic acid formation at 20 uM after 2 hrs by radio-HPLC/LC-MS/MS analysis in presence of UDPGA and UDPGA/SAM; assay type: ADME
Cytochrome P450 2C8 = target: T1, Cytochrome P450 2C8 (Homo sapiens, UniProt P10632); assay: Activity of human CYP2C8 expressed in microsomes isolated from baculovirus infected insect cell assessed as enzyme-mediated 3-(4-((6-methoxy-1-methyl-1H-benzo[d]imidazol-2-yl)methoxy)phenyl)-2-(methylsulfinyl)propanamide formation at 20 uM after 2 hrs by radio-HPLC/LC-MS/MS analysis in presence of NADPH-generating system/SAM; assay type: ADME
T1 sequence (P10632 whole entry): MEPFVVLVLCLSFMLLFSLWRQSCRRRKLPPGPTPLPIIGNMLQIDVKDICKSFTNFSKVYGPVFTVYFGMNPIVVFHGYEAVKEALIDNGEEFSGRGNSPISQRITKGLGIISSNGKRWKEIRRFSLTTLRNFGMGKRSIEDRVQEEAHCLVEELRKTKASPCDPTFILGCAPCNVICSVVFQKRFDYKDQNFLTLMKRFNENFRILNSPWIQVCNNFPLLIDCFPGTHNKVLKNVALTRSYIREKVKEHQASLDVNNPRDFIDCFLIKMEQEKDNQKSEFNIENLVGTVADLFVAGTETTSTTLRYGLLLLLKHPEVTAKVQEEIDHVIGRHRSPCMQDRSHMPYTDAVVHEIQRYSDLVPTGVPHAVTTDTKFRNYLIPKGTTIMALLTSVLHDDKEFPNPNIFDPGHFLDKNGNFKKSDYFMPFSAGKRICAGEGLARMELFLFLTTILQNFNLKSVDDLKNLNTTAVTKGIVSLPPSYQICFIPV

[1] = Drug metabolism in rat hepatocytes assessed as formation of (2S,3S,4S,5R,6R)-3,4,5-trihydroxy-6-(5-(4-((6-methoxy-1-methyl-1H-benzo[d]imidazol-2-yl)methoxy)benzyl)-2,4-dioxothiazolidin-3-yl)tetrahydro-2H-pyran-2-carboxylic acid at 30 uM after 3 hrs by radio-HPLC/LC-MS/MS analysis; assay type: ADME, cell-based, Hepatocyte
Cytochrome P450 2C9 = Cytochrome P450 2C9 (Homo sapiens, UniProt P11712); assay: Activity of human CYP2C9 expressed in microsomes isolated from baculovirus infected insect cell assessed as enzyme-mediated 5-(4-((6-methoxy-1H-benzo[d]imidazol-2-yl)methoxy)benzyl)thiazolidine-2,4-dione formation at 20 uM after 2 hrs by radio-HPLC/LC-MS/MS analysis in presence of NADPH-generating system and NADPH-generating system/SAM; assay type: ADME
[2] = target: T2, UDP-glucuronosyltransferase 1A3 (Homo sapiens, UniProt P35503); assay: Activity of human UGT1A3 expressed in microsomes isolated from baculovirus infected insect cell assessed as enzyme-mediated 3-(4-((6-methoxy-1-methyl-1H-benzo[d]imidazol-2-yl)methoxy)phenyl)-2-(methylthio)propanamide formation at 20 uM after 4 hrs by radio-HPLC/LC-MS/MS analysis in presence of NADPH-generating system/SAM in presence of UDPGA and UDPGA/SAM; assay type: ADME
T2 sequence (P35503 whole entry): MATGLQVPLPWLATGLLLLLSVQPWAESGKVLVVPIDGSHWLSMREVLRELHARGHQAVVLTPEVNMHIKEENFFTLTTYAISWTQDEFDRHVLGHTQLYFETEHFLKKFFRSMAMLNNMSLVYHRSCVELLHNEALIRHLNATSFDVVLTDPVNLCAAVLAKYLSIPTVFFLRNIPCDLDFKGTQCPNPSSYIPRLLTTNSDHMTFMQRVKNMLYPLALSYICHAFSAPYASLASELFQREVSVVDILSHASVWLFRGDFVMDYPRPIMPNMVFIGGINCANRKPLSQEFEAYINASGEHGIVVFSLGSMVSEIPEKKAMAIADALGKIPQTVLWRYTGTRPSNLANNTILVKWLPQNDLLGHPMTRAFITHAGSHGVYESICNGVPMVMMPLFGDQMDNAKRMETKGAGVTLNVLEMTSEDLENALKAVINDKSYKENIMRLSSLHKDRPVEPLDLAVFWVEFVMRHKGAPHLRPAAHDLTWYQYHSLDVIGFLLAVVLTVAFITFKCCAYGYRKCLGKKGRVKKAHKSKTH

[3] = Drug metabolism in cynomolgus monkey liver microsomes assessed as formation of (2S,3S,4S,5R,6R)-6-((1-carboxy-2-(4-((6-methoxy-1-methyl-1H-benzo[d]imidazol-2-yl)methoxy)phenyl)ethylthio)carbonylamino)-3,4,5-trihydroxytetrahydro-2H-pyran-2-carboxylic acid at 20 uM after 4 hrs by radio-HPLC/LC-MS/MS analysis in presence of UDPGA and UDPGA/SAM; assay type: ADME, Macaca fascicularis
[4] = target: T3, UDP-glucuronosyltransferase 2B7 (Homo sapiens, UniProt P16662); assay: Activity of human UGT2B7 expressed in microsomes isolated from baculovirus infected insect cell assessed as enzyme-mediated 5-(4-((6-hydroxy-1-methyl-1H-benzo[d]imidazol-2-yl)methoxy)benzyl)thiazolidine-2,4-dione formation at 20 uM after 4 hrs by radio-HPLC/LC-MS/MS analysis in presence of NADPH-generating system/SAM; assay type: ADME
T3 sequence (P16662 whole entry): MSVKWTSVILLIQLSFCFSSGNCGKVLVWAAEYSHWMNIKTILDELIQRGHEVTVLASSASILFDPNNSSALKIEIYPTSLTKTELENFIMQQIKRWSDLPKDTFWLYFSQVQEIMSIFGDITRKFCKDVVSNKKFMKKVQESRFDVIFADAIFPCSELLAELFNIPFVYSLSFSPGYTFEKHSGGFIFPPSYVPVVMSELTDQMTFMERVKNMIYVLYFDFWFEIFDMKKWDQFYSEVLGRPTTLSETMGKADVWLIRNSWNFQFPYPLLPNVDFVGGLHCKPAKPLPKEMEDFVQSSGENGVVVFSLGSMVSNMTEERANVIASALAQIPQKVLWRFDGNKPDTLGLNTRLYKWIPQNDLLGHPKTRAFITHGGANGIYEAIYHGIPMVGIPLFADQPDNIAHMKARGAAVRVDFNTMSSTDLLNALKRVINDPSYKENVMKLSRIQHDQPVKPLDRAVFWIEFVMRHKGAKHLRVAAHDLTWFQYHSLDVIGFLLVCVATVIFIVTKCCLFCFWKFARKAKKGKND

Chain of Cytochrome P450 2C9 (P11712 whole entry): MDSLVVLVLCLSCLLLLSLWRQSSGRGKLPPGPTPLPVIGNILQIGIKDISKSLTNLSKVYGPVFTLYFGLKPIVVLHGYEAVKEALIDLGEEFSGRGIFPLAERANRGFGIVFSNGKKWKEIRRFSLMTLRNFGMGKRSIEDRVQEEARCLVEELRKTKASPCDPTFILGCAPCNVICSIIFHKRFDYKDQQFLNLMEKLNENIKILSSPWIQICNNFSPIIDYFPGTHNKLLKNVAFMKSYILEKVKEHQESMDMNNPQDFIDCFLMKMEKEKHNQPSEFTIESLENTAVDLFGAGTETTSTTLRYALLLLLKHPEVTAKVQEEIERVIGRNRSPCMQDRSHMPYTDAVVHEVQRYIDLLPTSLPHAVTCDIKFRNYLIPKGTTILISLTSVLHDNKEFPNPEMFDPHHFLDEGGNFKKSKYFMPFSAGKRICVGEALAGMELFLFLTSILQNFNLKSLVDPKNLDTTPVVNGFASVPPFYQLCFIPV
Chain of Cytochrome P450 3A4 (P08684 whole entry): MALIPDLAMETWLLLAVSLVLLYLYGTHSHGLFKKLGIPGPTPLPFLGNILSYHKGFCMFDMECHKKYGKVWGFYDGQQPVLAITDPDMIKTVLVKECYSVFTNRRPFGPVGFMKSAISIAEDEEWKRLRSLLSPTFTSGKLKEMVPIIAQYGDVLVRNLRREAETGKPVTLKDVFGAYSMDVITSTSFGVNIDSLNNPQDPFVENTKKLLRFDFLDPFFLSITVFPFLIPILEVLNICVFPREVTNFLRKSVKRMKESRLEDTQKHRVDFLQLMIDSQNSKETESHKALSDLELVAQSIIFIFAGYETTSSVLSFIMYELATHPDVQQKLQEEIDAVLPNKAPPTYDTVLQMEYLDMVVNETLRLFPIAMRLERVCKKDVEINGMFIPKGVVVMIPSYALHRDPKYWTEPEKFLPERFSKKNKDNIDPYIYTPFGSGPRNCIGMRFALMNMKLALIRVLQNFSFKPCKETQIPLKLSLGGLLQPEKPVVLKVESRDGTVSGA
Chain of Cytochrome P450 3A5 (P20815 whole entry): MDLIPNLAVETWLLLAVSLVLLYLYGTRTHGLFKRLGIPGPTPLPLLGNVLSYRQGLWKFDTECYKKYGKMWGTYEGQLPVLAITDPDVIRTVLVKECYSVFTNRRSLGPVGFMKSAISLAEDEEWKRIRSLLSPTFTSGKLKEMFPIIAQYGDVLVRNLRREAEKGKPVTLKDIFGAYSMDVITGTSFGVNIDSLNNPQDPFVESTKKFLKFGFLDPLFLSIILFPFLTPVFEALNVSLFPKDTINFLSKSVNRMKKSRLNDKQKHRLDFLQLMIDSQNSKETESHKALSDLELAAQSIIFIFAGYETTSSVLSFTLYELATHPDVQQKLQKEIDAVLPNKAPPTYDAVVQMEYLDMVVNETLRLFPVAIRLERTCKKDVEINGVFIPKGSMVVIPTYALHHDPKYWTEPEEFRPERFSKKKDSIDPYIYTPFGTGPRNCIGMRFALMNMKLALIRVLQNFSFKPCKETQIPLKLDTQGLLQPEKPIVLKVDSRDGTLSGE

| Drug metabolism (Cytochrome P450 3A5) | Drug metabolism (Cytochrome P450 3A4) | Drug metabolism (Cytochrome P450 2C8) | Drug metabolism [1] | Drug metabolism (Cytochrome P450 2C9) | Drug metabolism [2] | Drug metabolism [3] | Drug metabolism [4] | Compound |
| --- | --- | --- | --- | --- | --- | --- | --- | --- |
| metabolite_detected | – | – | – | – | – | – | – | COc1ccc2nc(COc3ccc(CC(S)C(=O)O)cc3)n(C)c2c1 (stereo not drawn) |
| – | metabolite_not_detected | metabolite_not_detected | metabolite_detected | metabolite_detected | metabolite_not_detected | metabolite_detected | metabolite_not_detected | COc1ccc2nc(COc3ccc(C[14CH]4SC(=O)NC4=O)cc3)n(C)c2c1.Cl (racemic) |
